From ChEMBL document CHEMBL1152859, “The novel phosphoramidate derivatives of NSAID 3-hydroxypropylamides: synthesis, cytostatic and antiviral activity evaluations” (Eur J Med Chem, 2009)
Activity calls are given as the source filed them. No cut-off for these calls is given here.

Experiments:
Human alphaherpesvirus 2 = assay: Antiviral activity against Herpes simplex virus 2 infected in HEL cells assessed as inhibition of virus-induced cytopathicity; format: functional, organism-based
[1] = test system: Mammalian orthoreovirus 1; assay: Antiviral activity against Reovirus 1 infected in african green monkey Vero cells assessed as inhibition of virus-induced cytopathicity; format: functional, organism-based
Procedure, shortened: (§1)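 Cells were infected with 100 CCID50 of virus for 2 h, then residual virus was removed. Medium with graded compound concentrations was added and cultures were kept 3 days at 37 °C. Cytopathogenicity was scored microscopically. EC50 is the concentration reducing virus-induced cytopathogenicity by 50%.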

CCRF-CEM = assay: Cytostatic activity against human CEM cells after 72 hrs by MTT assay; format: functional, cell-based
HeLa = assay: Cytostatic activity against human HeLa cells after 72 hrs by MTT assay; format: functional, cell-based
Procedure, shortened: (§2)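 Monolayer cells were grown in DMEM with 10% FBS, 2 mM L-glutamine, penicillin and streptomycin at 37 °C under 5% CO2. They were seeded on day 0 at 1 × 10⁴ to 3 × 10⁴ cells/ml and exposed to five 10-fold dilutions (10⁻⁸ to 10⁻⁴ M) for 72 h, with a solvent control. Read-out was MTT. Quadruplicates in three experiments (WI 38: one experiment). IC50 by linear regression of percentage-of-growth.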

MIA PaCa-2 = assay: Cytostatic activity against human MIAPaCa2 cells after 72 hrs by MTT assay; format: functional, cell-based; conditions: MIA PaCa-2, 72 h; procedure, shortened: as §2
Human alphaherpesvirus 1 = assay: Antiviral activity against Herpes simplex virus 1 infected in HEL cells assessed as inhibition of virus-induced cytopathicity; format: functional, organism-based
L1210 = assay: Cytostatic activity against mouse L1210 cells after 48 hrs by MTT assay; format: functional, cell-based; conditions: L1210, 48 h
[2] = test system: Vesicular stomatitis virus; assay: Antiviral activity against Vesicular stomatitis virus infected in HEL cells assessed as inhibition of virus-induced cytopathicity; format: functional, organism-based
Procedure, shortened: (§3)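 Cell cultures were exposed for 2 h to 100 CCID50 of virus, and residual virus was then removed. Infected cells were further incubated with medium containing varying compound concentrations for 3 days at 37 °C. Virus-induced cytopathogenicity was scored microscopically. EC50 is the concentration giving a 50% reduction of cytopathogenicity.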

Coxsackievirus B4 [3] = assay: Antiviral activity against Coxsackievirus B4 infected in human HeLa cells assessed as inhibition of virus-induced cytopathicity; format: functional, organism-based; procedure, shortened: as §1
Vaccinia virus = assay: Antiviral activity against Vaccinia virus infected in HEL cells assessed as inhibition of virus-induced cytopathicity; format: functional, organism-based; conditions: Orthopoxvirus vaccinia; procedure, shortened: as §3
Punta Toro virus = assay: Antiviral activity against Punta Toro virus infected in african green monkey Vero cells assessed as inhibition of virus-induced cytopathicity; format: functional, organism-based; procedure, shortened: as §1
[4] = test system: Human immunodeficiency virus 1; assay: Antiviral activity against HIV1 3B infected in human CEM cells assessed as inhibition of virus-induced cytopathicity; format: functional, organism-based; conditions: CCRF-CEM
[5] = test system: Vesicular stomatitis virus; assay: Antiviral activity against Vesicular stomatitis virus infected in human HeLa cells assessed as inhibition of virus-induced cytopathicity; format: functional, organism-based; procedure, shortened: as §3
Human alphaherpesvirus 3 = assay: Antiviral activity against Varicella-Zoster virus infected in HEL cells assessed as inhibition of virus-induced cytopathicity; format: functional, organism-based
NCI-H460 = assay: Cytostatic activity against human H460 cells after 72 hrs by MTT assay; format: functional, cell-based; conditions: NCI-H460, 72 h; procedure, shortened: as §2
[6] = test system: Respiratory syncytial virus; assay: Antiviral activity against Respiratory syncytial virus infected in human HeLa cells assessed as inhibition of virus-induced cytopathicity; format: functional, organism-based; procedure, shortened: as §1
SW-620 = assay: Cytostatic activity against human SW620 cells after 72 hrs by MTT assay; format: functional, cell-based; conditions: SW-620, 72 h; procedure, shortened: as §2
MCF7 = assay: Cytostatic activity against human MCF7 cells after 72 hrs by MTT assay; format: functional, cell-based; conditions: MCF7, 72 h; procedure, shortened: as §2
[7] = Cytostatic activity against human Molt4/C8 cells after 72 hrs by MTT assay; format: functional, cell-based; conditions: MOLT-4, 72 h
[8] = test system: Human immunodeficiency virus 2; assay: Antiviral activity against HIV2 ROD infected in human CEM cells assessed as inhibition of virus-induced cytopathicity; format: functional, organism-based; conditions: CCRF-CEM
Cytomegalovirus = assay: Antiviral activity against Cytomegalovirus infected in HEL cells assessed as inhibition of virus-induced cytopathicity; format: functional, organism-based
Procedure, shortened: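 Confluent HEL fibroblasts were infected with CMV strains Davis and AD-169 at 100 PFU per well for 2 h, then virus was removed. Graded concentrations were added in duplicate and cultures kept 7 days at 37 °C. Cytopathogenicity was scored microscopically after ethanol fixation and Giemsa staining. EC50 is the 50% reduction.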

Human respirovirus 3 = assay: Antiviral activity against Parainfluenza-3 virus infected in african green monkey Vero cells assessed as inhibition of virus-induced cytopathicity; format: functional, organism-based; procedure, shortened: as §1
[9] = Cytostatic activity against human WI38 cells after 72 hrs by MTT assay; format: ADME, cell-based; conditions: WI-38, 72 h; procedure, shortened: as §2
Coxsackievirus B4 [10] = assay: Antiviral activity against Coxsackievirus B4 infected in african green monkey Vero cells assessed as inhibition of virus-induced cytopathicity; format: functional, organism-based; procedure, shortened: as §1
Sindbis virus = assay: Antiviral activity against Sindbis virus infected in african green monkey Vero cells assessed as inhibition of virus-induced cytopathicity; format: functional, organism-based; procedure, shortened: as §1

Compound	Activity (Human alphaherpesvirus 2)	Activity [1]	IC50 (CCRF-CEM) [µM]	IC50 (HeLa) [µM]	IC50 (MIA PaCa-2) [µM]	Activity (Human alphaherpesvirus 1)	IC50 (L1210) [µM]	Activity [2]	Activity (Coxsackievirus B4 [3])	Activity (Vaccinia virus)	Activity (Punta Toro virus)	Activity [4]	Activity [5]	Activity (Human alphaherpesvirus 3)	IC50 (NCI-H460) [µM]	Activity [6]	IC50 (SW-620) [µM]	IC50 (MCF7) [µM]	IC50 [7] [µM]	Activity [8]	further results
COC(=O)[C@H](C)NP(=O)(OCCCNC(=O)C(C)c1cccc(Oc2ccccc2)c1)Oc1ccc(Cl)cc1 (some centres undefined)	inactive	inactive	38	6	5	inactive	24	inactive	inactive	inactive	inactive	inactive	inactive	inactive	13	inactive	7	12	39	inactive	Activity (Cytomegalovirus): inactive; Activity (Human respirovirus 3): inactive; IC50 [9]: 20 µM; Activity (Coxsackievirus B4 [10]): inactive; Activity (Sindbis virus): inactive
O=C(Cc1ccccc1Nc1c(Cl)cccc1Cl)NCCCO	inactive	inactive	212	46	54	inactive	200	inactive	inactive	inactive	inactive	inactive	inactive	inactive	68	inactive	36	39	215	inactive	Activity (Cytomegalovirus): inactive; Activity (Human respirovirus 3): inactive; Activity (Coxsackievirus B4 [10]): inactive; Activity (Sindbis virus): inactive
COC(=O)[C@H](C)NP(=O)(OCCCNC(=O)Cc1ccccc1Nc1c(Cl)cccc1Cl)Oc1ccc(Cl)cc1 (some centres undefined)	inactive	inactive	22	16	16	inactive	13	inactive	inactive	inactive	inactive	inactive	inactive	inactive	17	inactive	16	9	9.7	inactive	Activity (Cytomegalovirus): inactive; Activity (Human respirovirus 3): inactive; IC50 [9]: 18 µM; Activity (Coxsackievirus B4 [10]): inactive; Activity (Sindbis virus): inactive
COC(=O)[C@H](C)NP(=O)(OCCCNC(=O)C(C)c1cccc(C(=O)c2ccccc2)c1)Oc1ccc(Cl)cc1 (some centres undefined)	inactive	inactive	40	19	14	inactive	44	inactive	inactive	inactive	inactive	inactive	inactive	inactive	18	inactive	17	14	40	inactive	Activity (Cytomegalovirus): inactive; Activity (Human respirovirus 3): inactive; IC50 [9]: 30 µM; Activity (Coxsackievirus B4 [10]): inactive; Activity (Sindbis virus): inactive
